# Rows were chosen to be rich in hits. Some 3% of all compounds tested hit in one or more screens of this group.
# TAAR1 antagonist – antagonists of human TAAR1; Q96RJ0; CHO RD-HGA16 TAAR1, Fluo-8 calcium fluorescence, antagonist; inhibition, % at 3 µM; 1.5% of 360,000 active; AID 624466;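 active means inhibition above a per-plate cutoff, the mean inhibition of test compounds on that plate plus 3 SD, cut at about 49% in these data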;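 further: 0% = DMSO plus EC80 beta-PEA response and 100% = DMSO alone without agonist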
# Target sequence (Q96RJ0 whole entry, looked up): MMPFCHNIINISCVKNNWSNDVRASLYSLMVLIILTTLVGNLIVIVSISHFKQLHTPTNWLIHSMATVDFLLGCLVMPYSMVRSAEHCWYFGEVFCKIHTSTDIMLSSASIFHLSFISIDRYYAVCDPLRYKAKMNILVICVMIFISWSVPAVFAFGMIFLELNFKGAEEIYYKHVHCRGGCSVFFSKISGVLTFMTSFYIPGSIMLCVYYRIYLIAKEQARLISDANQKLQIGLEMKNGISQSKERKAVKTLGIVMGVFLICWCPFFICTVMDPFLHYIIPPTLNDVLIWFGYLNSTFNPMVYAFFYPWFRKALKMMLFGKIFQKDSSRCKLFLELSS
#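 Test system: CHO RD-HGA16 cells bearing hTAAR1 | Reagent: β-PEA, EC80 | Compound dosing: 3 µM, single point | Schedule: Dye loading 75 min at 37 °C, then 30 min room temperature | Signal: Calcium fluorescence with Fluo-8 | Evaluation: Percent inhibition of PEA-evoked calcium signal, max/basal emission ratio | Control set: DMSO-only wells and EC80 β-PEA-stimulated wells | Repeats: Singlicate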
# M4 ag – agonists of human muscarinic M4 receptor (CHRM4) | 0.14% of 360,000 active | activation, % at 3 µM | CHO-K1 hM4/Gqi5, Fluo-8 calcium fluorescence; vehicle 0%, full acetylcholine response 100% | P08173 | AID 624127;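 active means activation above the run mean over all test wells plus 3 SD, cut at about 32% in these data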;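 further: peak over basal fluorescence ratio per well then scaled between controls; 0% = DMSO wells and 100% = acetylcholine at EC100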
# CHRM4 antagonist – antagonists of human muscarinic M4 receptor (CHRM4) | P08173 | CHO-hM4 cells, ACh EC80, Fluo-8 calcium fluorescence | inhibition, % at 3 µM | 0.73% of 360,000 active;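 active means inhibition above its plate's cutoff, the mean inhibition of sample wells plus 3 SD, cut at about 27% in these data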;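 further: 0% = acetylcholine EC80 with DMSO and 100% = DMSO without agonist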
# TAAR1 agonist – human TAAR1 agonism. Q96RJ0. CHO RD-HGA16 TAAR1, Fluo-8 calcium fluorescence; vehicle wells 0%, saturating PEA agonist 100%. activation, % at 3 µM. 0.99% of 360,000 active. AID 624467;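 active means activation above the mean activation of all test compounds in the run plus 3 SD, cut at about 38% in these data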
#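 Benchmarks: low control DMSO, high control PEA (EC100); System: CHO RD-HGA16 cells carrying human TAAR1 plus Gα16; Detection: Fluo-8 fluorescence, 5 s baseline then 140 s kinetic read; Schedule: 17-24 h plating, Fluo-8 75 min 37 °C, 30 min RT; Read-out basis: % activation from peak over basal fluorescence ratio, DMSO-to-PEA scaled.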
# CHRM4 PAM – positive allosteric modulators of human muscarinic M4 receptor. P08173. CHO-K1 hM4/Gqi5, Fluo-8 calcium fluorescence, ACh EC20; 0% = ACh EC20, 100% = maximal ACh. activation, % at 3 µM. 0.4% of 360,000 active;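 active means activation above its plate's cutoff, the mean activation of sample wells plus 3 SD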
# Starred values were filed as active, the others as inactive; / = not tested or not shown.
SMILES,TAAR1 antagonist,M4 ag,CHRM4 antagonist,TAAR1 agonist,CHRM4 PAM
CCCCCCCCN1C(=O)[C@@H](CC(=O)NCc2cccc3ccccc23)C[C@@]2(C(=O)OC)C1=C[C@H](C1CCCC1)O[C@@H]2C,-14,/,/,3,/
Cc1ccc(CNC(=O)c2cc(-c3ccccc3)nn2CC2CC(c3cccnc3)=NO2)cc1 (configuration not stated),32,9,-5,7,0
CCCc1nc2ccccc2c(C(=O)OCC(=O)Nc2cccc(S(=O)(=O)N3CCOCC3)c2)c1CC,52*,8,13,3,-6
O=C(NC1CCCCC1)OC[C@@H]1CSCCS(=O)(=O)N1,4,/,/,3,/
C=CCn1c(C)cc(C(=O)CSc2nc3ccccc3c(=O)[nH]2)c1C,67*,21,6,17,-12
COc1cccc(OC(=O)N2CCOCC2)c1,-4,0,-1,9,-4
CCCC(=O)N(C1CC(C)C(C#N)(C#N)C1(C#N)C#N)N(C)C (configuration not stated),20,2,47*,12,-21
CCOc1ncccc1C(=O)OC(C)C(=O)Nc1ccc(N2CCOCC2)cc1 (configuration not stated),-16,1,11,3,1
CCCCn1nc(C(=O)Nc2ccc(-n3cnnn3)cc2)c2ccccc2c1=O,52*,11,5,24,-3
O=C(C1CCCCC1)N1CCN=C1SCc1cccc([N+](=O)[O-])c1,13,0,32*,-1,-17
CC(C)Cc1ccc(C(C)CC2=CCC(CN(C)C)C2=O)cc1 (configuration not stated),51*,1,8,3,-5
COc1ccc(CCNc2nc(-c3cccnc3)nc3ccccc23)cc1OC,63*,15,28*,15,-19
Cc1ccccc1C(=O)Nc1ccc(C(=O)N/N=C/c2ccc(F)cc2)cc1,34,10,-10,12,0
O=C(O)c1cccc(Nc2nc(Nc3ccccc3)nc(N3CCCC3)n2)c1,-3,0,-6,2,25*
CCCCOC(=O)/C=C/c1c(C)[nH]c(=O)[nH]c1=O,-2,1,-3,2,22*
COc1cc(/C=C/CN2CCC(C(=O)NC(c3ccc(F)cc3)c3ccc4ccccc4n3)CC2)ccc1OC(C)=O (configuration not stated),23,17,2,49*,-9
COc1ccccc1CNn1c(-c2cccc(C)c2)nc2ccccc2c1=O,43,9,4,11,-4
Cc1cc(C)c2c(n1)sc1c(N3CCCCC3)ncnc12,-26,2,-9,2,23*
COc1ccc(CCN(C)C(=O)c2cc(-c3ccc(C)cc3)nc3ccccc23)cc1OC,0,8,-2,2,-3
Cc1ccccc1-c1cnc(C(O)c2ccc(F)cc2C)[nH]1 (configuration not stated),6,3,2,1,2
CC1(c2nnc(-c3ccncc3)o2)CC(c2c(Cl)cccc2Cl)=NO1 (configuration not stated),32,9,4,13,0
CCn1nc(C(=O)O)c(=O)c2cc3c(cc21)OCO3,-15,-1,34*,1,-17
CC1CN=C(NC2CCCCC2C)S1 (configuration not stated),-25,0,27*,-1,-9
O=[N+]([O-])c1ccc2c(c1)CO[C@]21O[C@H](CCO)C[C@H](O)[C@H]1O,3,/,/,3,/
O=S(=O)(c1cccs1)N1CCCc2nc(-c3ccccc3)ccc21,4,/,/,0,/
SMILES,TAAR1 antagonist,M4 ag,CHRM4 antagonist,TAAR1 agonist,CHRM4 PAM
CCN(CC)C(=O)c1cccc(-c2csc(C(O)c3cccc(OC)c3)n2)c1 (configuration not stated),23,16,6,5,-8
Cc1nc(Nc2ccc(Cl)c(Cl)c2)sc1C(/C=C/c1ccc2c(c1)OCO2)=NNc1ccc([N+](=O)[O-])cc1[N+](=O)[O-],-7,1,-16,1,7
O=c1ccn2c(n1)OC1CC2OC1COC(c1ccccc1)(c1ccccc1)c1ccccc1 (configuration not stated),-25,/,/,2,/
CC(C)C[C@H]1CN(CCCC[C@@H]2CNC(=O)C(=O)N2CCc2ccccc2)C(=O)C(=O)N1CCC1CCCCC1,-22,-1,-12,1,7
Cc1ccccc1Nc1nc(N)nc(COC(=O)c2cccc(S(=O)(=O)NCc3ccccc3)c2)n1,55*,17,1,28,-9
CSc1ccc(CN2CCC(Cc3ccccc3)CC2)cc1,-9,1,28*,5,-18
CC(C)(C)CNC(=O)C1(C)CCN1C(=O)c1ccccc1CCc1ccccc1 (configuration not stated),5,2,1,-2,-6
CCOC1=C2[C@@H](CN(S(=O)(=O)c3ccc(C)cc3)[C@H]2c2ccccc2F)[C@H]2C(=O)N(c3ccccc3)C(=O)[C@H]2C1,2,0,-7,0,0
CC(Sc1nc(N)cc(N)n1)C(=O)NCCC1=CCCCC1 (configuration not stated),15,3,-9,38*,6
CN(Cc1nc2ccccc2c(=O)[nH]1)C(=O)c1cccc(S(=O)(=O)N2CCc3ccccc32)c1,16,9,-4,3,-5
O=C(COC(=O)/C=C/c1ccc(Cl)cc1)Nc1ccc2c(c1)OCCO2,54*,3,-14,42*,34*
CC(C)CN(Cc1c(O)ccc2c3c(c(=O)oc12)CCC3)CC(C)C,-7,-1,28*,0,-30
Cc1cc(Cl)c(S(=O)(=O)N2CCSCC2)cc1OCC(=O)NC1CCCCC1,54*,8,6,22,-4
O=c1c2cc(Br)ccc2nc(-c2cccc(C(F)(F)F)c2)n1O,-9,0,-6,46*,1
O=C(O)c1cn(-c2ccccc2)nc1-c1ccc(F)cc1,5,1,-4,3,7
CCc1ccc(C(C)NC(=O)Cn2cnc3c(=O)n(C)c(=O)n(C)c32)cc1 (configuration not stated),1,3,0,38*,12
COc1ccccc1Nc1nc2ccccc2n1C,-5,-1,44*,-1,-8
COc1cc(OC)cc(C(=O)Nc2nc(CC(=O)NCc3ccc(F)cc3)cs2)c1,50*,19,5,8,-4
CC(C)c1ccc(CNc2ccc([N+](=O)[O-])cn2)cc1,48,-2,1,8,-4
COc1cc(NC(=O)COc2cccc3c2OC(C)(C)C3)cc(OC)c1OC,59*,26,15,13,-13
CCOC(=O)N[C@H](C(=O)N1CCC[C@H]1C(=O)NC1CCCC1)c1ccccc1,-19,/,/,1,/
Nc1nc(SCc2ccccc2[N+](=O)[O-])c2ncn(Cc3ccccc3)c2n1,42,5,40*,4,-9
COc1cccc(/C=N/NC(=O)Cn2nc(C)c([N+](=O)[O-])c2C)c1O,-17,0,6,1,-1
C=CCCC1CN(Cc2ccc(OC)cc2)S(=O)(=O)c2c(Oc3ccc(C(C)C)cc3)cccc2O1 (configuration not stated),-22,/,/,0,/

# High-throughput results as filed in PubChem BioAssay.
